# According to ChEMBL document CHEMBL1155277, “Synthesis of new 4-isopropylthiazole hydrazide analogs and some derived clubbed triazole, oxadiazole ring systems--a novel class of potential antibacterial, antifungal and antitubercular agents” (Eur J Med Chem, 2009):
# Columns and labels:
# [1] = system: Escherichia coli; assay: Antimicrobial activity against Escherichia […] after 24 hrs by broth microdilution method; type: functional
# How it was run: (§1)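 Broth microdilution in tubes. Compounds were dissolved at 10 mg in 1 mL DMSO and diluted in Mueller-Hinton Broth for bacteria or Sabouraud Liquid Medium for yeasts and A. niger. Final concentrations were 1–500 µg/mL (1, 2, 4, 8, 16, 31.25, 62.5, 125, 250, 500), with DMSO at most 1% v/v. Inoculum was 10^5 cfu/mL, incubated at 37 °C for 24 h. MIC was the lowest concentration giving complete growth inhibition. Media and media-plus-DMSO served as growth controls.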
# [2] = system: Klebsiella pneumoniae; assay: Antimicrobial activity against Klebsiella pneumoniae ATCC 10031 after 24 hrs by broth microdilution method; type: functional; conditions: ATCC 10031, 24 h; how it was run: as §1
# [3] = system: Enterococcus faecalis; assay: Antimicrobial activity against Streptococcus faecalis ATCC 14506 after 24 hrs by broth microdilution method; type: functional; conditions: ATCC 14506, 24 h; how it was run: as §1
# [4] = system: Bacillus subtilis; assay: Antimicrobial activity against Bacillus subtilis ATCC 60511 after 24 hrs by broth microdilution method; type: functional; conditions: ATCC 60511, 24 h; how it was run: as §1
# [5] = system: Pseudomonas aeruginosa; assay: Antimicrobial activity against Pseudomonas aeruginosa ATCC 10145 after 24 hrs by broth microdilution method; type: functional; conditions: ATCC 10145, 24 h; how it was run: as §1
# [6] = system: Staphylococcus aureus; assay: Antimicrobial activity against Staphylococcus aureus ATCC 11632 after 24 hrs by broth microdilution method; type: functional; conditions: ATCC 11632, 24 h; how it was run: as §1
# [7] = system: Mycobacterium tuberculosis; assay: Antitubercular activity against Mycobacterium tuberculosis H37Rv after 21 days by broth dilution assay; type: functional; conditions: 504 h
# How it was run: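 H37Rv frozen stock in Middlebrook 7H9 broth with 10% albumin-dextrose-catalase and 0.2% glycerol, thawed and diluted to 10⁵ cfu mL⁻¹. Compounds dissolved in DMSO, diluted in broth (final DMSO 1.3%). U-tubes inoculated, incubated 37 °C for 21 days. Growth scored visually against drug-free and inoculum-free controls and isoniazid. MIC = lowest concentration inhibiting […] of starting population.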
# [8] = system: Candida tropicalis; assay: Antimicrobial activity against Candida tropicalis ATCC 1369 after 24 hrs by broth microdilution method; type: functional; conditions: ATCC 1369, 24 h; how it was run: as §1
# [9] = system: Aspergillus niger; assay: Antimicrobial activity against Aspergillus niger ATCC 6275 after 24 hrs by broth microdilution method; type: functional; conditions: ATCC 6275, 24 h; how it was run: as §1
# [10] = system: Saccharomyces cerevisiae; assay: Antimicrobial activity against Saccharomyces cerevisiae ATCC 9763 after 24 hrs by broth microdilution method; type: functional; conditions: ATCC 9763, 24 h; how it was run: as §1
# [11] = system: A549; assay: Cytotoxicity against human A549 cell at 250 uM by MTT assay relative to control; type: cell-based; conditions: a549, 250 µM
# How it was run: (§2)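 A549 lung adenocarcinoma cells were grown with 10% and 0.2% FBS. Compounds were held as 10 mM DMSO stocks and diluted in culture medium; cells were treated at 250 µM. Viability was read by MTT reduction against untreated cells and a DMSO vehicle control. The work was done as two experiments, each with triplicate readings.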
# [12] = system: A549; assay: Cytotoxicity against human A549 cell at 250 uM by MTT assay; type: cell-based; conditions: a549, 250 µM; how it was run: as §2
SMILES,MIC [1] [µg/mL],MIC [2] [µg/mL],MIC [3] [µg/mL],MIC [4] [µg/mL],MIC [5] [µg/mL],MIC [6] [µg/mL],MIC [7] [µg/mL],MIC [8] [µg/mL],MIC [9] [µg/mL],MIC [10] [µg/mL],Activity [11] [%],Activity [12]
O=C(O)c1cn(C2CC2)c2cc(N3CCNCC3)c(F)cc2c1=O [CIPROFLOXACIN],≤ 1,≤ 1,≤ 5,≤ 1,≤ 5,≤ 5,–,–,–,–,–,–
CC(C)=NNC(=O)c1nc(C(C)C)cs1,125,125,125,125,125,250,125,125,500,500,–,–
CC(C)c1csc(-c2nnc(S)n2N)n1,31.2,31.2,31.2,8,16,125,8,8,8,16,50,–
C/C(=N/NC(=O)c1nc(C(C)C)cs1)c1ccc(Cl)cc1,125,125,125,31.2,125,125,62.5,125,125,125,–,–
C/C(=N/NC(=O)c1nc(C(C)C)cs1)c1ccc(O)cc1,125,250,125,250,125,125,125,31.2,125,31.2,–,–
OC(Cn1cncn1)(Cn1cncn1)c1ccc(F)cc1F [FLUCONAZOLE],–,–,–,–,–,–,–,≤ 1,≤ 1,≤ 1,–,–
CC(=O)NNC(=O)c1nc(C(C)C)cs1,250,125,125,250,125,500,125,125,500,500,–,–
CC(C)c1csc(C(=O)N/N=C/c2cccc(Cl)c2Cl)n1,16,31.2,31.2,31.2,31.2,250,125,31.2,125,16,–,–
COc1cc(C2OC(c3nc(C(C)C)cs3)=NN2C(C)=O)cc(OC)c1OC (centres undefined),31.2,31.2,16,16,16,62.5,31.2,16,16,31.2,50,–
CC(=O)N1N=C(c2nc(C(C)C)cs2)OC1c1ccccc1 (centres undefined),62.5,62.5,62.5,31.2,16,125,31.2,16,16,31.2,–,–
CC(C)c1csc(C(=O)N/N=C/c2ccc([N+](=O)[O-])cc2)n1,31.2,125,250,125,125,125,125,62.5,31.2,125,–,–
C/C(=N/NC(=O)c1nc(C(C)C)cs1)c1ccc(Br)cc1,250,125,250,125,125,250,31.2,125,125,31.2,–,–
CC(=O)N1N=C(c2nc(C(C)C)cs2)OC1c1ccc([N+](=O)[O-])cc1 (centres undefined),250,125,125,250,125,125,62.5,125,31.2,500,–,–
C/C(=N/NC(=O)c1nc(C(C)C)cs1)c1ccccc1,125,125,250,250,250,250,125,500,250,500,–,–
CC(=O)N1N=C(c2nc(C(C)C)cs2)OC1c1cccc(Cl)c1Cl (centres undefined),125,125,16,16,31.2,125,62.5,16,31.2,16,–,–
COc1cc(/C=N/NC(=O)c2nc(C(C)C)cs2)cc(OC)c1OC,125,125,250,125,31.2,500,125,62.5,31.2,125,–,–
CC(=O)N1N=C(c2nc(C(C)C)cs2)OC1c1ccc(O)cc1 (centres undefined),16,31.2,31.2,16,31.2,125,31.2,16,16,31.2,–,Active
CC(C)c1csc(-c2nnc(S)o2)n1,31.2,16,31.2,16,31.2,125,8,16,31.2,31.2,–,–
CC(C)c1csc(C(=O)N/N=C/c2ccccc2)n1,31.2,125,125,125,16,500,250,62.5,31.2,62.5,–,–
CC(C)c1csc(C(=O)NN)n1,125,250,125,250,125,250,125,500,125,250,–,–
CC(C)c1csc(C(=O)N/N=C/c2ccc(N(C)C)cc2)n1,31.2,125,125,125,31.2,250,125,125,62.5,250,–,–
C/C(=N/NC(=O)c1nc(C(C)C)cs1)c1ccc([N+](=O)[O-])cc1,250,250,250,250,250,250,125,125,125,500,–,–
NNC(=O)c1ccncc1 [ISONIAZID],–,–,–,–,–,–,0.25,–,–,–,–,–
CC(C)c1csc(C(=O)N/N=C/c2ccc(O)cc2)n1,31.2,31.2,125,125,16,125,125,16,31.2,31.2,–,–
C/C(=N/NC(=O)c1nc(C(C)C)cs1)c1ccc(C)cc1,250,125,125,250,250,250,125,250,500,125,–,–
CCn1cc(C(=O)O)c(=O)c2cc(F)c(N3CCNCC3)cc21 [NORFLOXACIN],≤ 1,≤ 1,≤ 5,≤ 1,≤ 5,≤ 5,–,–,–,–,–,–
CC(=O)N1N=C(c2nc(C(C)C)cs2)OC1c1ccc(N(C)C)cc1 (centres undefined),16,31.2,125,31.2,16,125,62.5,31.2,31.2,31.2,–,–
